Data published in ChEMBL document CHEMBL3588757, “Structure-based design, synthesis and biological testing of piperazine-linked bis-epipodophyllotoxin etoposide analogs” (Bioorg Med Chem, 2015).

Legend:
Assay type in all cases: functional
HCC 2998 [1] = assay: Cytotoxicity against human HCC2998 cells by SRB assay
Outline: (§1)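 Measured in the NCI-60 human tumour cell line panel using five-dose testing. Growth was recorded at each dose for each cell line, and a GI50 was derived for each line.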

SK-MEL-28 [2] = assay: Cytotoxicity against human SK-MEL-28 cells by SRB assay
Outline: (§2)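 NCI-60 panel screen; 5-dose testing giving GI50 per cell line, plus a single 10 µM one-dose test. Method details not given beyond the NCI screen.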

OVCAR-8 [3] = assay: Cytotoxicity against human OVCAR8 cells assessed as cell growth at 0.05 uM by SRB assay; settings: read-out: Activity
SN12C = assay: Cytotoxicity against human SN12C cells assessed as cell growth at 0.05 uM by SRB assay; settings: read-out: Activity
RXF 393 [4] = assay: Cytotoxicity against human RXF393 cells assessed as cell growth at 5 uM by SRB assay; settings: read-out: Activity
LOX IMVI [5] = assay: Cytotoxicity against human LOXIMVI cells assessed as cell growth at 0.05 uM by SRB assay; settings: read-out: Activity
HL-60(TB) [6] = assay: Cytotoxicity against human HL-60(TB) cells assessed as cell growth at 50 uM by SRB assay; settings: read-out: Activity; outline: as §1
A549 [7] = assay: Cytotoxicity against human A549/ATCC cells by SRB assay
BT-549 = assay: Cytotoxicity against human BT549 cells assessed as cell growth at 50 uM by SRB assay; settings: read-out: Activity
SNB-75 [8] = assay: Cytotoxicity against human SNB75 cells assessed as cell growth at 50 uM by SRB assay; settings: read-out: Activity
T47D = assay: Cytotoxicity against human T47D cells assessed as cell growth at 50 uM by SRB assay; settings: read-out: Activity
RPMI-8226 = assay: Cytotoxicity against human RPMI8226 cells assessed as cell growth at 0.05 uM by SRB assay; settings: read-out: Activity
SR = assay: Cytotoxicity against human SR cells assessed as cell growth at 0.005 uM by SRB assay; settings: read-out: Activity
RXF 393 [9] = assay: Cytotoxicity against human RXF393 cells assessed as cell growth at 0.005 uM by SRB assay; settings: read-out: Activity
HL-60(TB) [10] = assay: Cytotoxicity against human HL-60(TB) cells by SRB assay; outline: as §1
SK-MEL-28 [11] = assay: Cytotoxicity against human SK-MEL-28 cells assessed as cell growth at 0.005 uM by SRB assay; settings: read-out: Activity
NCI-H226 = assay: Cytotoxicity against human NCI-H226 cells assessed as cell growth at 0.05 uM by SRB assay; settings: read-out: Activity
A549 [12] = assay: Cytotoxicity against human A549/ATCC cells assessed as cell growth at 0.05 uM by SRB assay; settings: read-out: Activity
OVCAR-8 [13] = assay: Cytotoxicity against human OVCAR8 cells assessed as cell growth at 0.005 uM by SRB assay; settings: read-out: Activity
SK-OV-3 = assay: Cytotoxicity against human SKOV3 cells assessed as cell growth at 0.05 uM by SRB assay; settings: read-out: Activity
SK-MEL-5 [14] = assay: Cytotoxicity against human SK-MEL-5 cells assessed as cell growth at 0.05 uM by SRB assay; settings: read-out: Activity
OVCAR-8 [15] = assay: Cytotoxicity against human OVCAR8 cells assessed as cell growth at 5 uM by SRB assay; settings: read-out: Activity
LOX IMVI [16] = assay: Cytotoxicity against human LOXIMVI cells assessed as cell growth at 0.5 uM by SRB assay; settings: read-out: Activity
A549 [17] = assay: Cytotoxicity against human A549/ATCC cells assessed as cell growth at 0.005 uM by SRB assay; settings: read-out: Activity
MDA-MB-231 = assay: Cytotoxicity against human MDA-MB-231/ATCC cells assessed as cell growth at 0.005 uM by SRB assay; settings: read-out: Activity
DU-145 = assay: Cytotoxicity against human DU145 cells assessed as cell growth at 50 uM by SRB assay; settings: read-out: Activity; outline: as §1
M14 = assay: Cytotoxicity against human M14 cells assessed as cell growth at 0.05 uM by SRB assay; settings: read-out: Activity
TK-10 [18] = assay: Cytotoxicity against human TK10 cells by SRB assay; outline: as §2
CAKI-1 = assay: Cytotoxicity against human Caki1 cells assessed as cell growth at 0.05 uM by SRB assay; settings: read-out: Activity
KM12 [19] = assay: Cytotoxicity against human KM12 cells assessed as cell growth at 0.05 uM by SRB assay; settings: read-out: Activity
HOP-92 = assay: Cytotoxicity against human HOP92 cells assessed as cell growth at 50 uM by SRB assay; settings: read-out: Activity; outline: as §1
MCF7 = assay: Cytotoxicity against human MCF7 cells assessed as cell growth at 0.05 uM by SRB assay; settings: read-out: Activity
SF-539 = assay: Cytotoxicity against human SF539 cells assessed as cell growth at 0.005 uM by SRB assay; settings: read-out: Activity
SK-MEL-5 [20] = assay: Cytotoxicity against human SK-MEL-5 cells assessed as cell growth at 50 uM by SRB assay; settings: read-out: Activity
HCC 2998 [21] = assay: Cytotoxicity against human HCC2998 cells assessed as cell growth at 0.5 uM by SRB assay; settings: read-out: Activity; outline: as §1
HOP-62 [22] = assay: Cytotoxicity against human HOP62 cells by SRB assay; outline: as §1
TK-10 [23] = assay: Cytotoxicity against human TK10 cells assessed as cell growth at 5 uM by SRB assay; settings: read-out: Activity
SNB-19 = assay: Cytotoxicity against human SNB19 cells assessed as cell growth at 0.05 uM by SRB assay; settings: read-out: Activity
KM12 [24] = assay: Cytotoxicity against human KM12 cells assessed as cell growth at 5 uM by SRB assay; settings: read-out: Activity
LOX IMVI [25] = assay: Cytotoxicity against human LOXIMVI cells assessed as cell growth at 0.005 uM by SRB assay; settings: read-out: Activity
SNB-75 [26] = assay: Cytotoxicity against human SNB75 cells assessed as cell growth at 0.05 uM by SRB assay; settings: read-out: Activity
SF-295 = assay: Cytotoxicity against human SF295 cells assessed as cell growth at 0.5 uM by SRB assay; settings: read-out: Activity
HOP-62 [27] = assay: Cytotoxicity against human HOP62 cells assessed as cell growth at 50 uM by SRB assay; settings: read-out: Activity; outline: as §1
IGROV-1 = assay: Cytotoxicity against human IGROV1 cells assessed as cell growth at 0.5 uM by SRB assay; settings: read-out: Activity; outline: as §1
[28] = read-out: LC50 (the source's name)
[29] = read-out: pLC50 (the source's name) (converted)

Molecule `COc1cc([C@@H]2c3cc4c(cc3[C@@H](NC(=O)CN3CCN(CCCCCCCCCCN5CCN(CC(=O)N[C@@H]6c7cc8c(cc7[C@@H](c7cc(OC)c(O)c(OC)c7)[C@H]7C(=O)OC[C@@H]76)OCO8)CC5)CC3)[C@H]3COC(=O)[C@H]23)OCO4)cc(OC)c1O` has a GI50 (HCC 2998 [1]; read-out: GI50) of 1.09 µM, a CC50 (HCC 2998 [1]; [28]) of 20.5 µM and a TGI (HCC 2998 [1]; read-out: TGI) of 8.39 µM. The GI50 (HCC 2998 [1]; read-out: pGI50 (converted)) was 1.1 µM, the CC50 (HCC 2998 [1]; [29]) was 20.4 µM and the TGI (HCC 2998 [1]; read-out: pTGI (converted)) was 8.32 µM. For the same molecule, the GI50 (SK-MEL-28 [2]; read-out: GI50) was 6.2 µM, the CC50 (SK-MEL-28 [2]; [28]) was 29.8 µM and the TGI (SK-MEL-28 [2]; read-out: TGI) was 13.6 µM. The GI50 (SK-MEL-28 [2]; read-out: pGI50 (converted)) was 6.17 µM, the CC50 (SK-MEL-28 [2]; [29]) was 29.5 µM and the TGI (SK-MEL-28 [2]; read-out: pTGI (converted)) was 13.5 µM. The growth at 0.05 µM (OVCAR-8 [3]) was 92%, the growth at 0.05 µM (SN12C) was 80% and the growth at 5 µM (RXF 393 [4]) was -34%. For the same molecule, the growth at 0.05 µM (LOX IMVI [5]) was 56%, the growth at 50 µM (HL-60(TB) [6]) was -46% and the GI50 (A549 [7]; read-out: GI50) was 0.0172 µM. It also gave a CC50 (A549 [7]; [28]) greater than 50 µM, a TGI (A549 [7]; read-out: TGI) of 0.883 µM and a GI50 (A549 [7]; read-out: pGI50 (converted)) of 0.0174 µM. The CC50 (A549 [7]; [29]) was greater than 50.1 µM, the TGI (A549 [7]; read-out: pTGI (converted)) was 0.891 µM and the growth at 50 µM (BT-549) was -26%. For the same molecule, the growth at 50 µM (SNB-75 [8]) was -26%, the growth at 50 µM (T47D) was -40% and the growth at 0.05 µM (RPMI-8226) was 13%. The growth at 0.005 µM (SR) was 98%, the growth at 0.005 µM (RXF 393 [9]) was 88% and the GI50 (HL-60(TB) [10]; read-out: GI50) was 0.113 µM. For the same molecule, the CC50 (HL-60(TB) [10]; [28]) was greater than 50 µM, the TGI (HL-60(TB) [10]; read-out: TGI) was 0.901 µM and the GI50 (HL-60(TB) [10]; read-out: pGI50 (converted)) was 0.112 µM. The CC50 (HL-60(TB) [10]; [29]) was greater than 50.1 µM, the TGI (HL-60(TB) [10]; read-out: pTGI (converted)) was 0.891 µM and the growth at 0.005 µM (SK-MEL-28 [11]) was 96%. It also gave a growth at 0.05 µM (NCI-H226) of 83%, a growth at 0.05 µM (A549 [12]) of 29% and a growth at 0.005 µM (OVCAR-8 [13]) of 101%. The growth at 0.05 µM (SK-OV-3) was 85%, the growth at 0.05 µM (SK-MEL-5 [14]) was 96% and the growth at 5 µM (OVCAR-8 [15]) was -28%. It also gave a growth at 0.5 µM (LOX IMVI [16]) of 21%, a growth at 0.005 µM (A549 [17]) of 74% and a growth at 0.005 µM (MDA-MB-231) of 98%. For the same molecule, the growth at 50 µM (DU-145) was -100%, the growth at 0.05 µM (M14) was 94% and the GI50 (TK-10 [18]; read-out: GI50) was 1.44 µM. It also gave a CC50 (TK-10 [18]; [28]) of 15.4 µM, a TGI (TK-10 [18]; read-out: TGI) of 4.57 µM and a GI50 (TK-10 [18]; read-out: pGI50 (converted)) of 1.45 µM. For the same molecule, the CC50 (TK-10 [18]; [29]) was 15.5 µM, the TGI (TK-10 [18]; read-out: pTGI (converted)) was 4.57 µM and the growth at 0.05 µM (CAKI-1) was 89%. It also gave a growth at 0.05 µM (KM12 [19]) of 91%, a growth at 50 µM (HOP-92) of -46% and a growth at 0.05 µM (MCF7) of 61%. The growth at 0.005 µM (SF-539) was 98%, the growth at 50 µM (SK-MEL-5 [20]) was -68% and the growth at 0.5 µM (HCC 2998 [21]) was 61%. It also gave a GI50 (HOP-62 [22]; read-out: GI50) of 0.0438 µM, a TGI (HOP-62 [22]; read-out: TGI) of 0.863 µM and a GI50 (HOP-62 [22]; read-out: pGI50 (converted)) of 0.0437 µM. The TGI (HOP-62 [22]; read-out: pTGI (converted)) was 0.871 µM, the growth at 5 µM (TK-10 [23]) was -4% and the growth at 0.05 µM (SNB-19) was 93%. The growth at 5 µM (KM12 [24]) was -22%, the growth at 0.005 µM (LOX IMVI [25]) was 86% and the growth at 0.05 µM (SNB-75 [26]) was 82%. For the same molecule, the growth at 0.5 µM (SF-295) was 61%, the growth at 50 µM (HOP-62 [27]) was -20% and the growth at 0.5 µM (IGROV-1) was 44%.
